Experimental findings from ChEMBL document CHEMBL1127605, “Synthesis of naphthalenesulfonic acid small molecules as selective inhibitors of the DNA polymerase and ribonuclease H activities of HIV-1 reverse transcriptase” (J Med Chem, 1994) are described below.

For test [1], the target named is Human immunodeficiency virus type 1 reverse transcriptase (Human immunodeficiency virus 1) (UniProt Q72547). Briefly: Inhibition of DNA polymerase activity of HIV-1 reverse transcriptase (at 50 uM). In short, it runs like this: (§1)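 Recombinant HIV-1 RT (BH-10 proviral clone, E. coli-expressed, purified to homogeneity, ~66 kDa) preincubated 5 min at 30 °C with test compound (50 μM for DNA polymerase, 200 μM for RNase H); reaction started with substrate, 30 min at 37 °C; residual activity expressed relative to initial linear rate without drug.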

Test [2] shares this target. In words: Inhibition of Ribonuclease H activity of HIV-1 reverse transcriptase (at 200 uM). An outline of the steps:
as §1

Test [3] has as its system MT4. Briefly: 50% effective antiviral concentration was determined on HIV-1 (HTLV-IIIB) in MT-4 cells. The format is functional, cell-based. The settings on record: Homo sapiens.
For test [4], the system named is MT4. In words: 50% cytotoxic concentration was determined on HIV-1 (HTLV-IIIB) in MT-4 cells. The test is classed as functional. As to conditions: Homo sapiens.
In test [5] the target is Human immunodeficiency virus type 1 reverse transcriptase (Human immunodeficiency virus 1, UniProt Q72547). Briefly: The 50% inhibitory concentration was measured as inhibition of Ribonuclease H activity of reverse transcriptase.

pEC50, pIC50: −log10 of the molar value.

For the compound `O=S(=O)(O)c1cccc2ccc(OS(=O)(=O)c3ccc(-c4ccc(S(=O)(=O)Oc5ccc6cccc(S(=O)(=O)O)c6c5)cc4)cc3)cc12`, the results for the Initial activity in test [1] and in test [2] were 0% and 48%, respectively.
`O=C(CCCCCCCCC(=O)Nc1cc(S(=O)(=O)O)cc2cc(S(=O)(=O)O)cc(O)c12)Nc1cc(S(=O)(=O)O)cc2cc(S(=O)(=O)O)cc(O)c12`: the Initial activity was determined as 0% in test [1] and 30% in test [2].
The matching figures for `O=C(CCCCCCC(=O)Nc1ccc(S(=O)(=O)O)c2cccc(S(=O)(=O)O)c12)Nc1ccc(S(=O)(=O)O)c2cccc(S(=O)(=O)O)c12`: 100% and 84%.
Turning to `O=S(=O)(O)c1cc(S(=O)(=O)O)c2cc(NS(=O)(=O)c3cccc4c(S(=O)(=O)Nc5ccc6cc(S(=O)(=O)O)cc(S(=O)(=O)O)c6c5)cccc34)ccc2c1`, the figures for the Initial activity in test [1] and in test [2] were 16% and 51%, respectively.
The matching figures for `Nc1ccc(S(=O)(=O)O)c2cccc(S(=O)(=O)O)c12`: 100% and 100%.
As to `CCCCCCCCCCCCCCCc1nc2c(cc(S(=O)(=O)O)c3ccccc32)o1`, the pEC50 (in general, −log10 of the EC50, conventionally taken in molar units) in the test with MT4 [3] was under 4.38. Also, the CC50 – broadly, the concentration at which the toxic effect on the cells reaches its halfway point – with MT4 [4] amounted to 42 µM. The Initial activity turned out to be 0.2% in test [1] and 68% in test [2].
On to `O=C(CCCCCCCCC(=O)Nc1ccc(S(=O)(=O)O)c2ccccc12)Nc1ccc(S(=O)(=O)O)c2ccccc12`, for which the Initial activity stood at 94% in test [1] and 70% in test [2].
As to `O=S(=O)(O)c1cccc2ccc(OS(=O)(=O)c3cccc4c(S(=O)(=O)Oc5ccc6cccc(S(=O)(=O)O)c6c5)cccc34)cc12`, the Initial activity in test [1] came to 25%; in test [2], 17%.
The matching figures for `O=C(CCCCCCC(=O)Nc1ccc(S(=O)(=O)O)c2ccccc12)Nc1ccc(S(=O)(=O)O)c2ccccc12`: 90% and 59%.
The like results for `Nc1ccc(S(=O)(=O)O)c2ccccc12` were, in that order, 100% and 88%.
On to `O=C(Oc1cc(S(=O)(=O)O)cc2cc(S(=O)(=O)O)ccc12)c1ccc(-c2ccc(C(=O)Oc3cc(S(=O)(=O)O)cc4cc(S(=O)(=O)O)ccc34)cc2)cc1`, for which the negative logarithm of the EC50 (pEC50) in the test on MT4 [3] is 4.09. In addition, in the test with MT4 [4], the CC50 is over 500 µM. In addition, the pIC50 (usually −log10 of the IC50, conventionally taken in molar units) in test [5] was 4.84. For the same compound, the figures for the Initial activity in test [1] and in test [2] were 0.2% and 0%, respectively.
On to `O=C(O)c1cc(NS(=O)(=O)c2cccc3c(S(=O)(=O)Nc4cc(C(=O)O)c(O)c(S(=O)(=O)O)c4)cccc23)cc(S(=O)(=O)O)c1O`, for which the Initial activity in test [1] amounted to 46%; in test [2], 75%.
Take `CCCCCCCCCCCCCCCC(=O)Oc1cc(S(=O)(=O)O)cc2cc(S(=O)(=O)O)cc(OC(=O)CCCCCCCCCCCCCCC)c12`: the Initial activity in test [1] worked out at 0%; in test [2], 27%.
The matching figures for `Cc1cc(C)c(S(=O)(=O)Nc2cc(C(=O)O)c(O)c(S(=O)(=O)O)c2)c(C)c1S(=O)(=O)Nc1cc(C(=O)O)c(O)c(S(=O)(=O)O)c1`: 2% and 32%.
The compound `CCCCCCCCCCCCCCCC(=O)Nc1ccc(S(=O)(=O)O)c2cccc(S(=O)(=O)O)c12` had a negative-log EC50 (pEC50) in the test with MT4 [3] of 4.00. It took 225 µM to reach half-maximal cytotoxicity with MT4 [4] (CC50). This compound also had a negative logarithm of the IC50 (pIC50) in test [5] of 4.56. Moreover, the results for the Initial activity in test [1] and in test [2] were 0.16% and 2.8%, respectively.
As for `CCCCCCCCCCCCCCCC(=O)Nc1c(OC(=O)CCCCCCCCCCCCCCC)cc(S(=O)(=O)O)c2ccccc12`, the negative-log EC50 (pEC50) with MT4 [3] was under 4.39. Besides, in the test on MT4 [4], the CC50 came to 41 µM. The Initial activity in test [1] was determined as 0.03%; in test [2], 5.3%.
The compound `O=C(CCCCCCCCCCC(=O)Nc1ccc(S(=O)(=O)O)c2ccccc12)Nc1ccc(S(=O)(=O)O)c2ccccc12` had a negative-log EC50 (pEC50) in the test with MT4 [3] of 3.59. Further, the 50% cytotoxic concentration (CC50) with MT4 [4] is over 500 µM. The Initial activity was found to be 100% in test [1] and 32% in test [2].
The like results for `Cc1cc(C)c(S(=O)(=O)Oc2ccc3cccc(S(=O)(=O)O)c3c2)c(C)c1S(=O)(=O)Oc1ccc2cccc(S(=O)(=O)O)c2c1` were, in that order, 4.38, 228 µM, 13% and 23%.
The matching figures for `CCCCCCCCCCCCCCCC(=O)Nc1ccc(S(=O)(=O)O)c2ccccc12`: under 4.33, 47 µM, 100% and 98%.
As to `CCCCCCCCCCCCCCCC(=O)Nc1c(O)cc(S(=O)(=O)O)c2ccccc12`, the negative logarithm of the EC50 (pEC50) with MT4 [3] was under 4.68. In the test on MT4 [4], this compound gave a cytotoxic concentration (CC50) of 21 µM. In test [5], this compound had a pIC50 of 4.32. For the same compound, the figures for the Initial activity in test [1] and in test [2] were 0.02% and 3%, respectively.
For `O=S(=O)(O)c1ccc2c(OS(=O)(=O)c3cccc4c(S(=O)(=O)Oc5cc(S(=O)(=O)O)cc6cc(S(=O)(=O)O)ccc56)cccc34)cc(S(=O)(=O)O)cc2c1`, the pEC50 with MT4 [3] was 4.41. This compound displayed a cytotoxic concentration (CC50) with MT4 [4] of 322 µM. In addition, the pIC50 in test [5] is 3.67. Besides, the Initial activity in test [1] turned out to be 0%; in test [2] it was 43%.
For `O=C(CCCCCCCCC(=O)Nc1ccc(S(=O)(=O)O)c2cccc(S(=O)(=O)O)c12)Nc1ccc(S(=O)(=O)O)c2cccc(S(=O)(=O)O)c12`, the Initial activity in test [1] was 54%; in test [2], 57%.
The matching figures for `O=C(Nc1ccc(S(=O)(=O)O)c2cccc(S(=O)(=O)O)c12)c1ccc(C(=O)Nc2ccc(S(=O)(=O)O)c3cccc(S(=O)(=O)O)c23)cc1`: 90% and 92%.
`CCCCCCCCCCCCCCCC(=O)Oc1cc(S(=O)(=O)O)c2ccccc2c1N` showed a negative-log EC50 (pEC50) with MT4 [3] of under 4.42. In the test with MT4 [4], this compound came in with a CC50 of 38 µM. Further, the Initial activity amounted to 6.5% in test [1] and 7.5% in test [2].
Consider `O=S(=O)(O)c1cc(S(=O)(=O)O)c2cc(NS(=O)(=O)c3ccc(-c4ccc(S(=O)(=O)Nc5ccc6cc(S(=O)(=O)O)cc(S(=O)(=O)O)c6c5)cc4)cc3)ccc2c1`, for which the Initial activity in test [1] amounted to 0.9%; in test [2], 28%.
The compound `CC(C)CCCC(C)C1CCC2C3CC=C4CC(OC(=O)Nc5cc(S(=O)(=O)O)cc6cc(S(=O)(=O)O)cc(O)c56)CC[C@]4(C)C3CC[C@]12C` (stereo not given in full) had a negative-log EC50 (pEC50) in the test on MT4 [3] of under 3.30. Further, the CC50 in the test on MT4 [4] was over 500 µM. In addition, the Initial activity in test [1] and in test [2] was 0% each time.
On to `O=C(CCCCCCCCCCC(=O)Nc1ccc(S(=O)(=O)O)c2cccc(S(=O)(=O)O)c12)Nc1ccc(S(=O)(=O)O)c2cccc(S(=O)(=O)O)c12`, for which the Initial activity is 13% in test [1] and 16% in test [2].
